Experimental data taken from ChEMBL document CHEMBL4706499, “PTG-0861: A novel HDAC6-selective inhibitor as a therapeutic strategy in acute myeloid leukaemia” (Eur J Med Chem, 2020).

Assays:
[1] = tested on: MV4-11; assay: Induction of apoptosis in human MV4-11 cells assessed as early apoptotic cells at 2 microM measured after 18 hrs by Annexin V/Propidium iodide stain based Flow cytometry assay (reference value: 1.7%); type: functional
[2] = Toxicity in CD-1 mouse assessed as changes in body weight at 20 mg/kg, po measured after 5 days; type: organism-based; settings: in vivo, 120 h, time 5 day
[3] = biological target: T1, Protein deacetylase HDAC6 (Homo sapiens, UniProt Q9UBN7); assay: Inhibition of HDAC6 in human HeLa cells assessed by deacetylation measured after 15 mins by ELISA; type: cell-based
T1 sequence (Q9UBN7 whole entry): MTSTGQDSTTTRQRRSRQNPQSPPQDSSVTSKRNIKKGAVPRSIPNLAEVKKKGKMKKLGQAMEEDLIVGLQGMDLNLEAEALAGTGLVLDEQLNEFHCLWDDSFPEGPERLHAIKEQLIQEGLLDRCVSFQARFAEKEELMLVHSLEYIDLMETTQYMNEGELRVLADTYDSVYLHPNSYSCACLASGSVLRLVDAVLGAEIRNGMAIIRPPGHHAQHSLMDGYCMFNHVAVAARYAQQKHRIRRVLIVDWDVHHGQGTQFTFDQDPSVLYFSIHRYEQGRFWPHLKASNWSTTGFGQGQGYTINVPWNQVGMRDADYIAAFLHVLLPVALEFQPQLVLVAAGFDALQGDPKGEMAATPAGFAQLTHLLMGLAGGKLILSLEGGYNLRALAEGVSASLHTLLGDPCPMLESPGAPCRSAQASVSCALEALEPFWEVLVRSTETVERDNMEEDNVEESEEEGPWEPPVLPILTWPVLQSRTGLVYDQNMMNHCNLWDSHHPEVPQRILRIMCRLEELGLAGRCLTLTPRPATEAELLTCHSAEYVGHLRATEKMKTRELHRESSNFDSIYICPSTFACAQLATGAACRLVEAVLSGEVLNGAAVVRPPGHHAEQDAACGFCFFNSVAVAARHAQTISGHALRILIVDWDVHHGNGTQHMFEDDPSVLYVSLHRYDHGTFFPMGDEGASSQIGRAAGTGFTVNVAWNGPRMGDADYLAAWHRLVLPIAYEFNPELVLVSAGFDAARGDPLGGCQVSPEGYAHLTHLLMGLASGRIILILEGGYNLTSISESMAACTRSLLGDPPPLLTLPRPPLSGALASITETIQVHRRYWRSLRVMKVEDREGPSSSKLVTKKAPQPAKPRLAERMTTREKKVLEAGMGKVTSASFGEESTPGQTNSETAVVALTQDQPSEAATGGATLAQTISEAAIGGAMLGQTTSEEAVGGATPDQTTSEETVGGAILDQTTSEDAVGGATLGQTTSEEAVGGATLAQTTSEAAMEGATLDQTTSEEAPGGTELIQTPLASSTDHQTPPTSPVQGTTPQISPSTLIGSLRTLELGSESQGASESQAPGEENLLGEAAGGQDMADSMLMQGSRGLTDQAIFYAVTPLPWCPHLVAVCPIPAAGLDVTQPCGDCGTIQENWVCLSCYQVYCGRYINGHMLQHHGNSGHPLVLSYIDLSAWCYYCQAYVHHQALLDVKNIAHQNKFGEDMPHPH
Procedure, shortened: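 ELISA activity assay using HeLa-derived active HDAC6 coated on plates. A range of inhibitor concentrations was incubated with the enzyme, and deacetylation activity was monitored over time, with a 0.25 h read. The IC50 was taken from the inhibition profile.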

[4] = Half life in mouse hepatocytes measured after 120 mins by LC/MS/MS method; type: ADME, cell-based, Hepatocyte
[5] = AUC (last) in CD1 mouse at 20 mg/kg, ip measured after 24 hrs by LC/MS/MS method; type: ADME, organism-based; design: route intraperitoneal, dose 20 mg/kg, time 24 hrs; settings: in vivo
[6] = Glutathione reactivity at pH 7.4 assessed as compound remaining measured by LC-MS/MS method; type: physicochemical
[7] = biological target: T2, Histone deacetylase 6 (Danio rerio, UniProt F8W4B7); assay: Inhibition of N-terminal 6 His-SUMO tagged Zebrafish HDAC6 CD2 domain expressed in Escherichia coli BL21(DE3) RILP pretreated for 10 mins before FITC-M344 addition and measured after 10 mins by fluorescence polarization competition assay
T2 sequence (F8W4B7 whole entry): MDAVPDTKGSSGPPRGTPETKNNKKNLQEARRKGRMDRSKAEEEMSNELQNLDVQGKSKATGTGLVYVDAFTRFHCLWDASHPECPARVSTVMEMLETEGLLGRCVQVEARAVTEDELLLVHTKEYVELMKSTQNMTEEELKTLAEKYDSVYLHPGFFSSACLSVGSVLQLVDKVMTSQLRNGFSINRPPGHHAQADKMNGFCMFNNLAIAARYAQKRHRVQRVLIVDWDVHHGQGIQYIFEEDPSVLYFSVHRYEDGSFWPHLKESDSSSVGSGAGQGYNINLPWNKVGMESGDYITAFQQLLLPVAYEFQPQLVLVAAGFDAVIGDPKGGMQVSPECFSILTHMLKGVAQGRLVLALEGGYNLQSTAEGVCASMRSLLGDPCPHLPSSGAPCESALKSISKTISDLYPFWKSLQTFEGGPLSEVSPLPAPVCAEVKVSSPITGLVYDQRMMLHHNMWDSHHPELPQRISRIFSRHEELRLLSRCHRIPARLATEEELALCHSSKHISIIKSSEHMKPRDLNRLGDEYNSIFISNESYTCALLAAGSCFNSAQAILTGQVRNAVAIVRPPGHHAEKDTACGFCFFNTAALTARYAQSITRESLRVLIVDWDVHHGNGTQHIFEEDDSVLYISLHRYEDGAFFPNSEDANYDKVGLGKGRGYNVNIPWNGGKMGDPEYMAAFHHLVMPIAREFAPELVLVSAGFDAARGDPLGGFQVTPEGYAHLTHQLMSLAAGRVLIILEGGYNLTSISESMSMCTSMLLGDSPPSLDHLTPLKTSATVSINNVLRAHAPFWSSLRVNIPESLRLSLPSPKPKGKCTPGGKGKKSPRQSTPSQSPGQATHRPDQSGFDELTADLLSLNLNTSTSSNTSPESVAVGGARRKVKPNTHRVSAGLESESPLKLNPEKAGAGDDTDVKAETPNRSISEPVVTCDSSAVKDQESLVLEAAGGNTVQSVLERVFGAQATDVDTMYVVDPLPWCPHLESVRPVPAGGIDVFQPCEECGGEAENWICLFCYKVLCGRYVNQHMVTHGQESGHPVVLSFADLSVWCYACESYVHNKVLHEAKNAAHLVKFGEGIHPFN

[8] = Cytotoxicity against human MRC9 cells measured after 72 hrs by spectrophotometer method; type: cell-based; settings: MRC9, 72 h
[9] = Glutathione reactivity at pH 7.4 assessed as compound remaining measured after 120 mins by LC-MS/MS method; type: physicochemical; settings: glutathione solution, read-out: Stabilty
[10] = Selectivity ratio of IC50 for full length recombinant human HDAC3 to IC50 for full length recombinant human HDAC6
[11] = AUC (infinity) in CD1 mouse at 20 mg/kg, ip measured after 24 hrs by LC/MS/MS method; type: ADME, organism-based; design: route intraperitoneal, dose 20 mg/kg, time 24 hrs; settings: in vivo

IC50 [3]: 590 nM
half-life [4]: 50.9 min
AUC(0-t) at 24 h [5]: 190 ng·h/mL
Stabilty [6]: 100%
IC50 [7]: 74 nM
remaining at 2 h [9]: 97.1%
Ratio IC50 [10]: 36.3
AUC(0-inf) [11]: 219 ng·h/mL
SMILES: O=C(NO)c1ccc(CNC(=O)c2c(F)c(F)c(F)c(F)c2F)cc1
Activity [1]: 7.73%
Activity [2]: Non-Toxic
IC50 [8]: > 50000 nM
